ChEMBL document CHEMBL1944612, “Structural modification of ginsenoside Rh(2) by fatty acid esterification and its detoxification property in antitumor” (Bioorg Med Chem Lett, 2012)

What was measured:
[1] = Growth inhibition of human QSG7701 cells at 50 uM after 48 hrs by MTT assay; details: read-out: GI
Procedure, shortened: (§1)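 QSG-7701 human hepatocytes seeded at 5×10^3 cells/mL in 96-well plates. Compounds were dissolved in DMSO and diluted in RPMI 1640 (final DMSO <0.1%), in triplicate, for 48 h. MTT (5 mg/mL stock) was added for 2 h, and formazan was dissolved in DMSO. OD was read at 570 nm (450 nm reference). IC50 is the concentration giving 50% absorbance reduction versus vehicle control.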

Mus musculus [2] = experiment: Immunostimulatory activity in Kunming mouse xenografted with […] cells assessed as change in thymus mass at 10 mg/kg, po qd for 10 days (reference value: 1.83 +/- 0.85 mg/kg); type: functional
Mus musculus [3] = experiment: Immunostimulatory activity in Kunming mouse xenografted with […] cells assessed as change in thymus mass at 5 mg/kg, po qd for 10 days (reference value: 1.83 +/- 0.85 mg/kg); type: functional
Mus musculus [4] = experiment: Immunostimulatory activity in Kunming mouse xenografted with […] cells assessed as change in spleen mass at 5 mg/kg, po qd for 10 days (reference value: 6.61 +/- 1.84 mg/kg); type: functional
Mus musculus [5] = experiment: Toxicity in Kunming mouse xenografted with […] cells assessed as change in body weight at 20 mg/kg, po qd for 10 days (reference value: 24.8 +/- 1.1 g); type: organism-based; parameters: dose 20 mg/kg, route oral; details: in vivo, 240 h
Mus musculus [6] = experiment: Immunostimulatory activity in Kunming mouse xenografted with […] cells assessed as change in spleen mass at 10 mg/kg, po qd for 10 days (reference value: 6.61 +/- 1.84 mg/kg); type: functional
[7] = Growth inhibition of human QSG7701 cells after 48 hrs by MTT assay; details: QSG7701, 48 h; procedure, shortened: as §1
H22 (Mus musculus) = experiment: Antitumor activity against mouse H22 cells xenografted in Kunming mouse assessed as reduction in tumor weight at 5 mg/kg, po qd for 10 days; details: 240 h
H22 = experiment: Antitumor activity against human H22 cells xenografted in Kunming mouse assessed as reduction in tumor volume at 20 mg/kg, po qd for 10 days; details: 240 h, read-out: INH
Mus musculus [8] = experiment: Toxicity in Kunming mouse xenografted with human H22 cells assessed as change in body weight at 20 mg/kg, po qd for 10 days (reference value: 23.4 +/- 2.8 g); type: organism-based; parameters: dose 20 mg/kg, route oral; details: in vivo, 240 h

SMILES | inhibition at 48 h, 50 µM [1] [%] | Activity (Mus musculus [2]) [mg/g] | Activity (Mus musculus [3]) [mg/g] | Activity (Mus musculus [4]) [mg/g] | Activity (Mus musculus [5]) [g] | Activity (Mus musculus [6]) [mg/g] | IC50 [7] [µM] | inhibition in vivo at 5 mg/kg (H22 (Mus musculus)) [%] | inhibition in vivo at 20 mg/kg (H22) [%] | Activity (Mus musculus [8]) [g]
CCCCCCCC(=O)OC[C@H]1O[C@@H](O[C@H]2CC[C@]3(C)[C@H]4C[C@@H](OC(=O)CCCCCCC)[C@@H]5[C@@H]([C@@](C)(O)CCC=C(C)C)CC[C@@]5(C)[C@]4(C)CC[C@H]3C2(C)C)[C@H](O)[C@@H](O)[C@@H]1O | 18 | 3.42 | 2.15 | 5.27 | 27.1 | 6.31 | 80.5 | 52 |  | 
O=P1(N(CCCl)CCCl)NCCCO1 (configuration not stated) [CYCLOPHOSPHAMIDE ANHYDROUS] |  |  |  |  |  |  |  |  | 72 | 
CC(C)=CCC[C@](C)(O)[C@H]1CC[C@]2(C)[C@@H]1[C@H](O)C[C@@H]1[C@@]3(C)CC[C@H](O[C@@H]4O[C@H](CO)[C@@H](O)[C@H](O)[C@H]4O)C(C)(C)[C@@H]3CC[C@]12C [GINSENOSIDE RH2] | 83 | 2.09 | 2.25 | 5.48 |  | 5.35 | 37.3 | 53 |  | 23.2
